Measured values as given in ChEMBL document CHEMBL1255535, “7-O-Arylmethylgalangin as a novel scaffold for anti-HCV agents” (Bioorg Med Chem Lett, 2010).

How the values were obtained:
[1] = Cytotoxicity against human Huh5-2 cells after 3 days by WST-1 assay; assay type: cell-based, Huh-5-2
In short: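 Huh-5-2 cells seeded at 5 × 10³/well in complete DMEM with G418; serial compound dilutions in DMEM without G418 added 24 h later; cells proliferated 3 days at 37 °C; cell number by WST-1. CC50 = concentration reducing cell proliferation by 50%.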

Hepatitis C virus = assay: Antiviral activity against HCV assessed as inhibition of viral replication by luciferase assay; assay type: functional, organism-based, Hepacivirus hominis
In short: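 Huh-5-2 replicon cells (5 × 10³/well) seeded in complete DMEM with G418, 24 h at 37 °C (5% CO2), then medium refreshed with G418 and compounds added from DMSO stock; 4 days at 37 °C; luciferase activity read by Steady-Glo. EC50 = concentration inhibiting HCV RNA replication by 50%, averaged from triplicate determinations; IFN-α as positive control.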

[2] = Selectivity index, ratio of CC50 for human Huh5-2 cells to EC50 for HCV; set-up: species or system Huh-5-2
In short: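 Selectivity index computed as CC50 (Huh-5-2 proliferation, WST-1, 3 days) divided by EC50 (replicon luciferase, 4 days), both from the same Huh-5-2 cell line.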

Row | Structure (SMILES) | EC50 (Hepatitis C virus) | CC50 at 72 h [1] | Selectivity Index [2]
1 | COc1ccccc1COc1cc(O)c2c(=O)c(O)c(-c3ccccc3)oc2c1 | 53 µM | > 100 µM | –
2 | O=c1c(O)c(-c2ccccc2)oc2cc(OCc3ccccc3Cl)cc(O)c12 | 30 µM | > 100 µM | –
3 | N#Cc1ccccc1COc1cc(O)c2c(=O)c(O)c(-c3ccccc3)oc2c1 | 39 µM | 22 µM | 0.6
4 | O=c1c(O)c(-c2ccccc2)oc2cc(OCc3ccccc3[N+](=O)[O-])cc(O)c12 | 25 µM | 32 µM | 1.3
5 | O=c1c(O)c(-c2ccccc2)oc2cc(OCc3cccc([N+](=O)[O-])c3)cc(O)c12 | 2 µM | 76 µM | 38
6 | N#Cc1ccc(-c2oc3cc(OCc4ccc(Cl)cc4)cc(O)c3c(=O)c2O)cc1 | 0.9 µM | 67 µM | 74.4
7 | O=c1c(O)c(-c2ccc(C(F)(F)F)cc2)oc2cc(OCc3ccc(Cl)cc3)cc(O)c12 | 3 µM | 73 µM | 24.3
8 | COc1ccc(-c2oc3cc(OCc4ccc(Cl)cc4)cc(O)c3c(=O)c2O)cc1 | 6 µM | 64 µM | 10.7
9 | O=C(O)/C(O)=C/C(=O)c1cccc(NCc2ccc(Cl)cc2)c1 | 0.82 µM | – | –

More lines, main results first:

Row | EC50 (Hepatitis C virus) | Structure (SMILES) | CC50 at 72 h [1] | Selectivity Index [2]
10 | 10 µM | O=c1c(O)c(-c2ccccc2)oc2cc(OCc3ccccc3Br)cc(O)c12 | > 100 µM | –
11 | 7 µM | Cc1ccccc1COc1cc(O)c2c(=O)c(O)c(-c3ccccc3)oc2c1 | 17 µM | 2.4
12 | 22 µM | O=c1c(O)c(-c2ccccc2)oc2cc(OCc3cccc(Cl)c3)cc(O)c12 | > 100 µM | –
13 | 37 µM | O=c1c(O)c(-c2ccccc2)oc2cc(OCc3cccc(Br)c3)cc(O)c12 | > 100 µM | –
14 | 3 µM | N#Cc1cccc(COc2cc(O)c3c(=O)c(O)c(-c4ccccc4)oc3c2)c1 | 72 µM | 24
15 | 27 µM | Cc1cccc(COc2cc(O)c3c(=O)c(O)c(-c4ccccc4)oc3c2)c1 | 35 µM | 1.3
16 | 15 µM | COc1cccc(COc2cc(O)c3c(=O)c(O)c(-c4ccccc4)oc3c2)c1 | > 100 µM | –
17 | 8 µM | O=c1c(O)c(-c2ccccc2)oc2cc(OCc3ccc(Cl)cc3)cc(O)c12 | > 100 µM | –
18 | 6 µM | O=c1c(O)c(-c2ccccc2)oc2cc(OCc3ccc(Br)cc3)cc(O)c12 | > 100 µM | –
19 | 19 µM | N#Cc1ccc(COc2cc(O)c3c(=O)c(O)c(-c4ccccc4)oc3c2)cc1 | 94 µM | 4.9
20 | 10 µM | O=c1c(O)c(-c2ccccc2)oc2cc(OCc3ccc([N+](=O)[O-])cc3)cc(O)c12 | 93 µM | 9.3
21 | 6 µM | Cc1ccc(COc2cc(O)c3c(=O)c(O)c(-c4ccccc4)oc3c2)cc1 | 88 µM | 14.7
22 | 38 µM | COc1ccc(COc2cc(O)c3c(=O)c(O)c(-c4ccccc4)oc3c2)cc1 | > 100 µM | –
